This note sets out measurements from ChEMBL document CHEMBL4118027, “Preussilides A-F, Bicyclic Polyketides from the Endophytic Fungus Preussia similis with Antiproliferative Activity” (J Nat Prod, 2017).

Values after ≈ are worked out from the molar mass of the structure shown. Active and inactive are the calls of the source. No cut-off for these calls is given here.

The subject of one experiment is Pseudomonas aeruginosa. Briefly: Antibacterial activity against Pseudomonas aeruginosa PA14 by serial dilution method. The experiment is classed as functional, organism-based.
Another experiment deals with KB 3-1. Nature of the experiment: Cytotoxicity against human KB3-1 cells assessed as reduction in cell viability after 5 days by MTT assay. In kind it is functional, cell-based. The settings on record: KB 3-1, 120 h. An outline of the steps:
(§1)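 MTT viability assay run over 5 days on a panel of eight lines (L929, KB3.1, A431, A549, SKOV-3, PC-3, MCF-7, U2OS). IC50 values were derived.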

Experiment [1] has as its system U2OS. Nature of the experiment: Cell cycle arrest in human U2OS cells assessed as accumulation at sub-G1 phase at 5 to 10 ug/ml after 18 hrs by propidium iodide staining based flow cytometry. The experiment is classed as functional. Summed up: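 U2OS were seeded at 7 × 10^5/well in six-well plates and exposed to 5 or 10 μg/mL for 18 h after spreading, with untreated and DMSO mock controls. Cells were trypsinized, fixed in 2% PFA/PBS, then in ice-cold methanol 30 min. Staining: anti-tubulin/anti-lamin antibodies plus RNase A and propidium iodide. Flow cytometry assigned G1, S, G2-M and sub-G1 by DNA content.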

For the next experiment, the system named is PC-3. Briefly: Cytotoxicity against human PC3 cells assessed as reduction in cell viability after 5 days by MTT assay. The experiment is classed as functional, cell-based. As to conditions: PC-3, 120 h. An outline of the steps:
as §1

The test system of the next experiment is Rhodotorula glutinis. Nature of the experiment: Antifungal activity against Rhodotorula glutinis DSM 10134 by serial dilution method. The experiment is classed as functional, organism-based.
In another experiment the test system is Caenorhabditis elegans. Nature of the experiment: Nematicidal activity against Caenorhabditis elegans up to 100 ug/ml. The experiment is classed as functional, organism-based.
In experiment [2] the test system is Mycolicibacterium smegmatis. Briefly: Antibacterial activity against Mycobacterium smegmatis ATCC 700084 by serial dilution method. The experiment is classed as functional, organism-based.
For another experiment, the system named is Setaria italica. Briefly: Phytotoxicity against Setaria italica assessed as inhibition of seedling germination at 100 ug/disk. In kind it is functional, organism-based.
The subject of experiment [3] is U2OS. Nature of the experiment: Cytotoxicity against human U2OS cells assessed as reduction in cell viability after 5 days by MTT assay. The settings on record: 120 h. The experiment is classed as functional, cell-based. Summed up:
as §1
(In general: Tetrazolium assays rely on reduction of a dye to a coloured formazan, in cell work by metabolically active cells.)

A further experiment concerns Candida albicans. Nature of the experiment: Antifungal activity against Candida albicans DSM 1665 by serial dilution method. The experiment is classed as functional, organism-based.
For another experiment, the system named is A549. Nature of the experiment: Cytotoxicity against human A549 cells assessed as reduction in cell viability after 5 days by MTT assay. In kind it is functional, cell-based. As to conditions: A549, 120 h. An outline of the steps:
as §1

Experiment [4] concerns Chromobacterium violaceum. Nature of the experiment: Antibacterial activity against Chromobacterium violaceum DSM 30191 by serial dilution method. In kind it is functional, organism-based.
A further experiment relates to SK-OV-3. Nature of the experiment: Cytotoxicity against human SKOV3 cells assessed as reduction in cell viability after 5 days by MTT assay. In kind it is functional, cell-based. As to conditions: SK-OV-3, 120 h. An outline of the steps:
as §1

Experiment [5] concerns Schizosaccharomyces pombe. Nature of the experiment: Antifungal activity against Schizosaccharomyces pombe DSM 70572 by serial dilution method. In kind it is functional, organism-based.
For experiment [6], the system named is L929. Nature of the experiment: Induction of nuclear fragmentation in mouse L929 cells at cytotoxic IC50 by DAPI staining based microscopic method. In kind it is functional, cell-based.
In experiment [7] the test system is U2OS. Nature of the experiment: Induction of morphological changes in human U2OS cells at 0.5 ug/ml after 24 hrs by DAPI staining based immunofluorescence microscopic method.
The next experiment has as its system A-431. Briefly: Cytotoxicity against human A431 cells assessed as reduction in cell viability after 5 days by MTT assay. The settings on record: A-431, 120 h. In kind it is functional, cell-based. Summed up: as §1
The test system of another experiment is Yamadazyma tenuis. Nature of the experiment: Antifungal activity against Candida tenuis MUCL 29892 by serial dilution method. The experiment is classed as functional, organism-based.
In the next experiment the test system is Mucor plumbeus. Nature of the experiment: Antifungal activity against Mucor plumbeus MUCL 49355 by serial dilution method. In kind it is functional.
Experiment [8] concerns U2OS. Briefly: Induction of morphological changes in human U2OS cells assessed as multipolar and duplicated spindle formation at 0.5 ug/ml after 24 hrs by DAPI staining based immunofluorescence microscopic method. In kind it is functional, cell-based. Summed up: (§2)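 U2OS in DMEM (4.5 g/L glucose, 10% FBS), 37 °C, 7% CO2, seeded 3 × 10^4/well on fibronectin-coated coverslips and adhered 16 h. Treated 24 h at 0.25, 0.5, 2.5, 5 or 10 μg/mL (diluted from 1 mg/mL DMSO stock), DMSO control. Fixed in 4% PFA/PBS 20 min; anti-α-tubulin (DM1A), phalloidin-Alexa 488 and DNA stain; immunofluorescence imaging.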

A further experiment concerns Staphylococcus aureus. Briefly: Antibacterial activity against Staphylococcus aureus DSM 346 by serial dilution method. The experiment is classed as functional, organism-based.
In experiment [9] the test system is L929. Briefly: Cytotoxicity against mouse L929 cells assessed as reduction in cell viability after 5 days by MTT assay. The settings on record: L929, 120 h. The experiment is classed as functional, cell-based. Summed up:
as §1

Another experiment deals with Micrococcus luteus. Briefly: Antibacterial activity against Micrococcus luteus DSM 1790 by serial dilution method. The experiment is classed as functional, organism-based.
The next experiment deals with Lepidium sativum. Briefly: Phytotoxicity against Lepidium sativum assessed as inhibition of seedling germination at 100 ug/disk. In kind it is functional, organism-based.
Another experiment deals with Aspergillus fumigatus. Nature of the experiment: Antifungal activity against Aspergillus fumigatus DSM 819 by serial dilution method. The experiment is classed as functional.
A further experiment concerns Escherichia coli. Briefly: Antibacterial activity against Escherichia coli DSM 498 by serial dilution method. The experiment is classed as functional, organism-based.
The subject of another experiment is Bacillus subtilis. Nature of the experiment: Antibacterial activity against Bacillus subtilis DSM 10 by serial dilution method. The experiment is classed as functional, organism-based.
Another experiment concerns Mucor hiemalis. Nature of the experiment: Antifungal activity against Mucor hiemalis DSM 2656 by serial dilution method. The experiment is classed as functional, organism-based.
The next experiment concerns Sclerotinia sclerotiorum. Briefly: Antifungal activity against Sclerotinia sclerotiorum DSM 1946 at 100 ug/disk after 5 days by disk diffusion assay. As to conditions: DSM 1946, 120 h, read-out: IZ. In kind it is functional. Summed up: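 Disk diffusion on YMG medium seeded with a mycelial suspension of the non-sporulating test fungus. Paper disks carried […] compound. Nystatin at 20 μg/disk was the positive control. Inhibition zone diameter (mm) was read after 5 days.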
Background: In agar diffusion tests the substance spreads into inoculated agar from a disc or well.

The test system of a further experiment is Wickerhamomyces anomalus. Briefly: Antifungal activity against Pichia anomala DSM 6766 by serial dilution method. In kind it is functional, organism-based.
Experiment [10] has as its system U2OS. Nature of the experiment: Induction of morphological changes in human U2OS cells assessed as aberrantly sized cells with abnormal small nuclei formation at 0.5 ug/ml after 24 hrs by DAPI staining based immunofluorescence microscopic method. The experiment is classed as functional, cell-based. An outline of the steps:
as §2

The next experiment concerns MCF7. Briefly: Cytotoxicity against human MCF7 cells assessed as reduction in cell viability after 5 days by MTT assay. In kind it is functional, cell-based. The settings on record: MCF7, 120 h. An outline of the steps: as §1
Experiment [11] relates to U2OS. Briefly: Induction of apoptosis in human U2OS cells assessed as caspase-3/7 cleavage at 250 nM after 16 hrs by caspase-3/7 green reagent based flow cytometry (reference value: 8.04%). The experiment is classed as functional. Background: A flow cytometer gives signals particle by particle.

As for `CC1=C(C[C@H](C)O)[C@H](/C=C(C)/C=C(C)/C=C/C(=O)O)[C@@H]2C(=C1)C[C@@H](C)C(=O)[C@H]2C`, the outcome (in the experiment on Pseudomonas aeruginosa; in the experiment on Rhodotorula glutinis; with Caenorhabditis elegans; in experiment [2]; in the experiment with Setaria italica; in the experiment with Candida albicans) was inactive. Moreover, the result (in [4]; in experiment [5]; in the experiment on Yamadazyma tenuis; in the experiment with Staphylococcus aureus; with Micrococcus luteus; with Lepidium sativum) was inactive. Moreover, the result in the experiment on Escherichia coli, in the experiment with Bacillus subtilis, in the experiment on Mucor hiemalis and in the experiment with Wickerhamomyces anomalus was inactive. Besides, the concentration for half-maximal inhibition (IC50) (as a rule, the concentration that gives 50% inhibition) with KB 3-1 is 6 µM; in the experiment with PC-3 it was 47.7 µM; with U2OS [3], 7.03 µM; in the experiment on A549, 60.3 µM; in the experiment on SK-OV-3, 22.6 µM; with A-431 it was 20.3 µM. Besides, the figures for the half-maximal inhibitory concentration (IC50) in the experiment with L929 [9] and in the experiment with MCF7 were 6.5 µM and 24.3 µM, respectively. Also, the outcome with U2OS [1], in the experiment on L929 [6], with U2OS [7], with U2OS [8] and with U2OS [10] was Active. Besides, the MIC – broadly, the least concentration at which growth counts as inhibited – stood at 150 µg/mL (≈ 376 µM) with Mucor plumbeus and 35.5 µg/mL (≈ 89.1 µM) in the experiment on Aspergillus fumigatus. In addition, the zone of inhibition at 100 µg/disc in the experiment on Sclerotinia sclerotiorum came to 28 mm.

As for `CN[C@@H]1C[C@H]2O[C@@](C)([C@@H]1OC)n1c3ccccc3c3c4c(c5c6ccccc6n2c5c31)C(=O)NC4` [STAUROSPORINE], the Activity in the experiment with U2OS [11] is listed as 22.6%.
